Consider 167 variants from the RNAGym collection of RNA variant scans (doi:10.1126/science.aae0568).

B1: tRNA (parent)
chain: GUUCCGUUGGCGUAAUGGUAACGCGUCUCCCUCCUAAGGAGAAGACUGCGGGUUCGAGUCCCGUACGGAACG

Variants at the floor of the assay were thinned out.

Variants of B1 are the subject of this data set. Nature of the data set: yeast fitness relative to wild type (ratio to wild type); higher = fitter; tRNA-Arg(CCU), competitive growth, 37 C, YPD. The method, boiled down: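 Genotype frequency changes were the basis for Darwinian fitness relative to wild type. The frequencies came from 100-nucleotide paired-end sequencing of gene amplicons from the start population and each end population of pooled yeast strains with tRNA-Arg(CCU) gene variants at the native locus. Competition ran in YPD at 37°C for 24 hours in six replicates, genotypes needed ≥ 100 starting reads, and estimates < 0.5 were set to 0.5.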
With A14U C22G A43U A57C G63C C66U, the yeast fitness was no more than 0.5.

In the case of A14U U47A, the yeast fitness was determined as 0.575.

A14U G23A C29G C46A C55G G67A: the yeast fitness is no more than 0.5.

Take A14U G17A G23A: the yeast fitness is no more than 0.5.

Turning to A14U A21U C49U G67C, the yeast fitness is no more than 0.5.

As to A14U A15G C49G, the yeast fitness is no more than 0.5.

For A14U C49G C60A, the yeast fitness was no more than 0.5.

Turning to A14U A70C, the yeast fitness stood at 0.596.

Consider A14U C27U C29G C31U C61G, for which the yeast fitness was no more than 0.5.

A14U G18C U35G C49A C60G G68A: the yeast fitness was no more than 0.5.

As to A14U G17C A57G, the yeast fitness stood at 0.505.

Consider A14U A36U, for which the yeast fitness was found to be 0.531.

A14U A36C: the yeast fitness was found to be 0.586.

Take A14U U35A A43C: the yeast fitness is no more than 0.5.

In the case of A14U A21G G39C A45G G50U U53C, the yeast fitness is no more than 0.5.

In the case of A14U A21G G39C A45G, the yeast fitness was no more than 0.5.

As for A14U G67U, the yeast fitness turned out to be 0.562.

In the case of A14U G67C, the yeast fitness amounted to 0.729.

As for A14U C24G G41A G44A C61U, the yeast fitness was no more than 0.5.

Turning to A14U A37U U59A, the yeast fitness was no more than 0.5.

For A14U C30U C31A G63C, the yeast fitness is no more than 0.5.

Regarding A14U A43C C62U C66U, the yeast fitness was no more than 0.5.

Turning to A14U A21C A36C C49A A65G C66G, the yeast fitness was 0.567.

For A14U A21G A70C, the yeast fitness was determined as 0.543.

A14U C22U A36U: the yeast fitness came to 0.571.

Consider A14U G38A G58A, for which the yeast fitness is no more than 0.5.

With A14U C27G G52A G63C, the yeast fitness is no more than 0.5.

For A14U C22A A43G G52C, the yeast fitness is no more than 0.5.

Regarding A14U G52C C66U, the yeast fitness was no more than 0.5.

Take A14U G17A U59C C61U: the yeast fitness amounted to 0.653.

For the variant A14U U28C C49U G50A C61G A69C, the yeast fitness was determined as 0.621.

With A14U U32C U53A C55A, the yeast fitness is no more than 0.5.

For A14U C24G A42C, the yeast fitness is 0.531.

Take A14U A20G G44C: the yeast fitness was no more than 0.5.

As to A14U U26G A37C, the yeast fitness was no more than 0.5.

For A14U C24G G41A G44A, the yeast fitness was no more than 0.5.

As to A14U A15C G25C, the yeast fitness was no more than 0.5.

Turning to A14U C33A A42C G52A, the yeast fitness is 0.515.

For the variant A14U C55G C61G C66U, the yeast fitness was no more than 0.5.

Regarding A14U G17A C22U C33G, the yeast fitness came out at 0.567.

A14U U16A U26G C29G: the yeast fitness is no more than 0.5.

On to A14U C30U A42G, for which the yeast fitness is no more than 0.5.

For the variant A14U C30U A42C, the yeast fitness is no more than 0.5.

In the case of A14U C30U C46U G52C A69U, the yeast fitness is no more than 0.5.

Consider A14U G63A, for which the yeast fitness was no more than 0.5.

As to A14U G63C, the yeast fitness is no more than 0.5.

Turning to A14U C30G G51C, the yeast fitness was no more than 0.5.

For A14U A42U A65G A69C, the yeast fitness was no more than 0.5.

With A14U C30U U59A, the yeast fitness is no more than 0.5.

Take A14U U26C A42U: the yeast fitness is 0.676.

On to A14U C34U G39C, for which the yeast fitness came to 0.56.

In the case of A14U A21C C29U, the yeast fitness worked out at 0.538.

A14U G48C A70C: the yeast fitness was no more than 0.5.

On to A14U A42C C46A, for which the yeast fitness is no more than 0.5.

In the case of A14U A37C C46U G51C C66G, the yeast fitness worked out at 0.529.

As for A14U A20C C22U C24U C49G U53A G56C, the yeast fitness was determined as 0.547.

On to A14U A37C G44A A70G, for which the yeast fitness was 0.551.

In the case of A14U C30G C62G, the yeast fitness was determined as 0.573.

As to A14U A43C A65U, the yeast fitness is no more than 0.5.

As to A14U U19A A36C G63A, the yeast fitness was 0.586.

Turning to A14U U26A A42G U59G C60U, the yeast fitness was no more than 0.5.

With A14U U28C A70C, the yeast fitness is no more than 0.5.

Turning to A14U C49U C55U, the yeast fitness is no more than 0.5.

Take A14U U26A C30U A69C: the yeast fitness is no more than 0.5.

A14U A37C G44A: the yeast fitness came to 0.757.

A14U C62U: the yeast fitness was 0.616.

As for A14U C22G C60G, the yeast fitness was no more than 0.5.

For A14U G23A A36G, the yeast fitness was no more than 0.5.

For A14U C29G G67A, the yeast fitness amounted to 0.542.

Take A14U U16A C27G A40U: the yeast fitness is no more than 0.5.

On to A14U G52U, for which the yeast fitness stood at 0.592.

With A14U G52A, the yeast fitness is no more than 0.5.

Take A14U C29G G51A C66G: the yeast fitness is no more than 0.5.

Take A15C A20C G41C: the yeast fitness is no more than 0.5.

With A14U G52A G63C G67C A69U, the yeast fitness is no more than 0.5.

With A14U A36U G38A, the yeast fitness is no more than 0.5.

Take A14U C30A C66U A70G: the yeast fitness turned out to be 0.64.

As to A14U C24G G41A G44A U53A, the yeast fitness was 0.55.

Regarding A15C A20C C55G A70G, the yeast fitness is no more than 0.5.

A14U C33A A69G: the yeast fitness was found to be 0.742.

On to A14U C22U A40U G44C, for which the yeast fitness was no more than 0.5.

As for A14U C22U, the yeast fitness was 0.54.

With A14U G56A G67A, the yeast fitness was no more than 0.5.

With A14U A36G A40G A65U, the yeast fitness was no more than 0.5.

In the case of A14U C31A C61A, the yeast fitness is no more than 0.5.

In the case of A14U C33G A42C C49U C55G, the yeast fitness is no more than 0.5.

Turning to A14U U19A C55A C61G, the yeast fitness was no more than 0.5.

As for A15C A20G A21G A57U, the yeast fitness is no more than 0.5.

With A14U A15G C34G C61U, the yeast fitness is no more than 0.5.

As to A14U A36U G41A C49G, the yeast fitness is no more than 0.5.

Regarding A14U C24G C27U U54G, the yeast fitness is no more than 0.5.

For the variant A14U A21G G39C A45G U53C C62U, the yeast fitness was no more than 0.5.

As for A14U C30U A37G A70G, the yeast fitness is no more than 0.5.

Take A14U U19A G23A A43C U47C A57C: the yeast fitness was no more than 0.5.

As to A14U A15G U53G, the yeast fitness is no more than 0.5.

As for A14U C66A, the yeast fitness came out at 0.508.

In the case of A14U C66U, the yeast fitness came out at 0.756.

As to A14U A15G A21C, the yeast fitness amounted to 0.536.

Turning to A14U A21G G58A, the yeast fitness is no more than 0.5.

For A14U A43G A57C C60G C61A, the yeast fitness was no more than 0.5.

Take A14U A43G C49U: the yeast fitness was no more than 0.5.

Turning to A14U U32C A37G C49U, the yeast fitness is no more than 0.5.

On to A14U A21U C31U A43U G44C, for which the yeast fitness was no more than 0.5.

Turning to A14U A20C C31U A37G, the yeast fitness is no more than 0.5.

On to A14U G48A, for which the yeast fitness was determined as 0.931.

As for A14U G48U, the yeast fitness came to 0.567.

As for A14U C24G G58A, the yeast fitness was found to be 0.561.

In the case of A14U C30A U32C, the yeast fitness was no more than 0.5.

In the case of A14U A43U A45G, the yeast fitness came to 0.634.

Take A14U G52A G56A: the yeast fitness is no more than 0.5.

As to A14U G17A G23A G68C, the yeast fitness is no more than 0.5.

As for A14U U26G C55G, the yeast fitness was no more than 0.5.

Regarding A14U G23A C29G C46A C55G A57U C62U, the yeast fitness was no more than 0.5.

Turning to A14U A43G C55G, the yeast fitness was no more than 0.5.

With A14U C24G U26G G56C, the yeast fitness is no more than 0.5.

With A14U C30A C55A C62A, the yeast fitness was determined as 0.578.

Take A14U U26A A45U U53C: the yeast fitness amounted to 0.597.

Take A14U A42U C61U C66U: the yeast fitness is no more than 0.5.

For A14U G18A U35A A57C C62U, the yeast fitness was no more than 0.5.

Regarding A14U G18C A36G, the yeast fitness is no more than 0.5.

For A14U G17A C22U, the yeast fitness was no more than 0.5.

For A14U A21U U32G A37G A45G C55A, the yeast fitness was no more than 0.5.

Turning to A14U C34U A40U G50C, the yeast fitness is no more than 0.5.

As for A14U A21C C22U C33G A57U C60G G68C, the yeast fitness is no more than 0.5.

On to A14U G25C C66U, for which the yeast fitness was no more than 0.5.

Consider A14U A40U A42U G51A, for which the yeast fitness came out at 0.62.

For A14U C31G C61G A69G, the yeast fitness is no more than 0.5.

A14U G68C A69C: the yeast fitness is no more than 0.5.

For A14U C60A, the yeast fitness is no more than 0.5.

A14U C60G: the yeast fitness was no more than 0.5.

Turning to A14U C30G C33A, the yeast fitness was 0.529.

For A14U C30A C31G G41C A70U, the yeast fitness is no more than 0.5.

For A14U U26G G39C A70U, the yeast fitness is no more than 0.5.

Consider A14U C22A A43G G68C, for which the yeast fitness was no more than 0.5.

In the case of A14U U35C, the yeast fitness was found to be 0.601.

As for A14U U35G, the yeast fitness is no more than 0.5.

In the case of A14U A15G A43C G52A G56A C62G A65G, the yeast fitness came out at 0.607.

As for A14U A21U G58C, the yeast fitness was no more than 0.5.

A14U C24U G48C: the yeast fitness is no more than 0.5.

Take A14U C34G C61A: the yeast fitness is no more than 0.5.

Regarding A14U C27A C62G, the yeast fitness stood at 0.667.

Regarding A14U A21C G41A A45G, the yeast fitness is no more than 0.5.

In the case of A14U C46G, the yeast fitness came out at 0.612.

For the variant A14U C27U C29G C31U, the yeast fitness was no more than 0.5.

As for A14U G68C A70G, the yeast fitness was no more than 0.5.

In the case of A14U U26C A42U C49U, the yeast fitness came out at 0.536.

On to A14U A37U C62G A70U, for which the yeast fitness was no more than 0.5.

A14U A45U U47A: the yeast fitness is no more than 0.5.

Take A14U A15U C27A C29G G44C C66A A70G: the yeast fitness was no more than 0.5.

Consider A14U A37G, for which the yeast fitness amounted to 0.6.

On to A14U A37C, for which the yeast fitness was 0.627.

On to A14U A21G C34G A57U A69U, for which the yeast fitness came out at 0.655.

As for A14U A40U G58C, the yeast fitness turned out to be 0.547.

Turning to A14U C29A U54A U59A, the yeast fitness was determined as 0.574.

For A14U C33U, the yeast fitness is no more than 0.5.

As for A14U C33A, the yeast fitness stood at 0.629.

For A14U C33G, the yeast fitness was no more than 0.5.

With A14U A40C A57C, the yeast fitness is no more than 0.5.

As for A14U G18A U35A C46G A69U, the yeast fitness amounted to 0.591.

With A14U C24G A36G G68U, the yeast fitness was no more than 0.5.

For the variant A14U C27U C33U G51A G67A, the yeast fitness was no more than 0.5.

With A14U A42U A57U A70U, the yeast fitness is no more than 0.5.

With A14U A40C C66A, the yeast fitness is no more than 0.5.

As to A14U C49U U54C, the yeast fitness was no more than 0.5.

Regarding A14U C24G G41A G44A U53A C66U, the yeast fitness was determined as 0.533.

Turning to A14U C24U C33G A65U C66U A69C, the yeast fitness was no more than 0.5.

In the case of A14U A15C C31G G50A, the yeast fitness stood at 0.665.
